The source of these data is ChEMBL document CHEMBL2417547 (J Med Chem, 2013).

Series [1] has as its target T1, Cytochrome P450 11B1, mitochondrial (Homo sapiens, UniProt P15538).
T1 sequence (P15538 whole entry): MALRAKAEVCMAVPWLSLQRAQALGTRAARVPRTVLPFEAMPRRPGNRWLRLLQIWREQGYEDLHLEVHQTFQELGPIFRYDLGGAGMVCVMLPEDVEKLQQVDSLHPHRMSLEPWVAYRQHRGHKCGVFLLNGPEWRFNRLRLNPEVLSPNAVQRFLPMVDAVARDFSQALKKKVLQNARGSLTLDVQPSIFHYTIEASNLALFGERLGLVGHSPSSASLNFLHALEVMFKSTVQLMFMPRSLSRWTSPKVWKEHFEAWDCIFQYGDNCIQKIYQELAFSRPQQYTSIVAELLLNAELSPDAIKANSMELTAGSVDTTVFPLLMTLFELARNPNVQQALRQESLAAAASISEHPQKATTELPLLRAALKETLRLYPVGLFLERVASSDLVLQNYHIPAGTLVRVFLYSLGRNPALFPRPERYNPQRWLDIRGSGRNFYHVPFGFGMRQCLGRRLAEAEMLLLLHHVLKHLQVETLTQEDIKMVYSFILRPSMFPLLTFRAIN
The series can be described thus: Inhibition of human CYP11B1 expressed in hamster V79MZh cells using [1,2-3H]-11-deoxycorticosterone as substrate. In kind it is cell-based. The method in brief:
(§1)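 V79MZh hamster fibroblasts expressing human CYP11B1 or CYP11B2 were incubated with [1,2-3H]-11-deoxycorticosterone (100 nM) plus inhibitor at a range of concentrations. The selectivity factor is IC50(CYP11B2)/IC50(CYP11B1).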

Series [2] addresses T2, Cytochrome P450 11B2, mitochondrial (Homo sapiens, UniProt P19099).
T2 sequence (P19099 whole entry): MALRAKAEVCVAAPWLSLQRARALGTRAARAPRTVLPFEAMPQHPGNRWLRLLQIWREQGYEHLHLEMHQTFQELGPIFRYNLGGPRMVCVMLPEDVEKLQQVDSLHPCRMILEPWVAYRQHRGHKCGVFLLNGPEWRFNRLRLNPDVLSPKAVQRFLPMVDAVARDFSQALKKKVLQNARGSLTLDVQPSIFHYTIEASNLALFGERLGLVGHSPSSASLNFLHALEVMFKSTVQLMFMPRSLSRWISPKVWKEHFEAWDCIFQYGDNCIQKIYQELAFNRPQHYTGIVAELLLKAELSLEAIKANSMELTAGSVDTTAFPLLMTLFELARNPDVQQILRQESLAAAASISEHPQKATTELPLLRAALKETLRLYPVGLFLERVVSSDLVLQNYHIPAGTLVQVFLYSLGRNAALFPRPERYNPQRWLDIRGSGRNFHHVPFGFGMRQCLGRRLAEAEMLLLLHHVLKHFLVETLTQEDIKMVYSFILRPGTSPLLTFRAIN
As to the kind of experiment: Inhibition of human CYP11B2 expressed in hamster V79MZh cells using [1,2-3H]-11-deoxycorticosterone as substrate. In kind it is cell-based. The method in brief:
as §1

Another series is filed under the species Homo sapiens. As to the kind of experiment: Selectivity factor, ratio of IC50 for human CYP11B2 to IC50 for human CYP11B1. The method in brief:
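V79MZh hamster fibroblasts expressing human CYP11B1 or CYP11B2 were incubated with [1,2-3H]-11-deoxycorticosterone (100 nM) plus inhibitor at a range of concentrations. […] The selectivity factor is IC50(CYP11B2)/IC50(CYP11B1).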

Series [3] is described as follows: Cytotoxicity against HEK293 cells after 24 hrs. In kind it is cell-based. The note with it: human, read-out: LC50. In outline:
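HEK 293 cells seeded at 2 × 10⁵ cells per well; compounds added 24 h after seeding at 1% final DMSO. Living cell mass determined after 24 h incubation; LC₅₀ calculated. Doxorubicin positive control, rifampicin negative control. Mean of more than three repeats.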

For a further series, the target named is T3, CYP17 (Homo sapiens, UniProt P05093).
T3 sequence (P05093 whole entry): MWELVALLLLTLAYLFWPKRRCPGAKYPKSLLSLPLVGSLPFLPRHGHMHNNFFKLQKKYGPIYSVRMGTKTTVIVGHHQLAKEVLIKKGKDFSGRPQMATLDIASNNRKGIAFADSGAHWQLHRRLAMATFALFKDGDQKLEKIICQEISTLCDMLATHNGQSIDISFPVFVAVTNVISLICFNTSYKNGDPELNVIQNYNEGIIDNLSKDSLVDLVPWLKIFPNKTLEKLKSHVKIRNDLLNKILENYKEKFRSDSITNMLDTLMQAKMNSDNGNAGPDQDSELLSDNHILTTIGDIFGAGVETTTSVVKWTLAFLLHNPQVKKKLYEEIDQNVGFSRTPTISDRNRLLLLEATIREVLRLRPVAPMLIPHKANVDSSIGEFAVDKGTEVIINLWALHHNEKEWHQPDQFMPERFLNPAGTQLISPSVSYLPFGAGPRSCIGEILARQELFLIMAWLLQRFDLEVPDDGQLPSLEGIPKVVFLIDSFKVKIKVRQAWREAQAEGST
The series can be described thus: Inhibition of human CYP17 expressed in Escherichia coli co-expressing rat NADPH-P450 reductase using progesterone as substrate at 2 uM relative to control. The note with it: probe progesterone. The method in brief:
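Human CYP17 expressed in E. coli, co-expressing rat NADPH-P450 reductase. Progesterone substrate at 25 μM with NADPH cofactor. Test compound at 2 μM. Percent inhibition is the mean of at least three experiments (deviations <25%); values ≤5% are treated as not significant.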

The target in a further series is T4, CYP19 (aromatase) (Homo sapiens, UniProt P11511).
T4 sequence (P11511 whole entry): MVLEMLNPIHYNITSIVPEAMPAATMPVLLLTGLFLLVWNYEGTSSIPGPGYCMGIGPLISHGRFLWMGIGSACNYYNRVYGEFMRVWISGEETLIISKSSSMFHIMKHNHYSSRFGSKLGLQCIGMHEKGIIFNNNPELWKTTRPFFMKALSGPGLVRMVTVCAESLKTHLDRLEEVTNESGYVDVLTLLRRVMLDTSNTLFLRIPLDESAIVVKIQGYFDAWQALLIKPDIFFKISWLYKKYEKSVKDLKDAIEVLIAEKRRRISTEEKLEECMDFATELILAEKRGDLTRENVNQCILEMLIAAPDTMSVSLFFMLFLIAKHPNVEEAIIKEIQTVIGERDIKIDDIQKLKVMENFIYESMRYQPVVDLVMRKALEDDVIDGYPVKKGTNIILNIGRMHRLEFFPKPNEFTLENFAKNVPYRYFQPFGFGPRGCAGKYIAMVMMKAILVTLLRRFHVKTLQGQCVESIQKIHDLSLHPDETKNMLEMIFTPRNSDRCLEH
The series can be described thus: Inhibition of microsomal CYP19 in human placenta using [1beta-3H]-androstenedione as substrate at 2 uM by 3H2O method relative to control. The note with it: placental microsomes, probe [1beta-3H]-androstenedione. The method in brief:
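Human placental microsomes as the CYP19 source, with [1β-3H]androstenedione at 500 nM. Activity read by 3H2O release. Compound at 2 μM. Percent inhibition is the mean of at least three experiments (deviations <25%); values ≤5% are not significant.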

Take `c1ccc(-c2ccc(Cc3cncnc3)cn2)cc1`: the IC50 (as a rule, the concentration that inhibits the measured activity by half) in series [1] came out at 240 nM; in series [2], 3110 nM. Further, the Ratio IC50 in the series listed under Homo sapiens was 12.9.
For the molecule `c1ccc(-c2ccc(Cc3ccncc3)cn2)cc1`, the IC50 in series [1] was found to be 98 nM; in series [2] it was 621 nM. Besides, the Ratio IC50 in the series listed under Homo sapiens was determined as 6.4.
With `COc1cccc2c1C(=O)c1c(O)c3c(c(O)c1C2=O)C[C@@](O)(C(=O)CO)C[C@@H]3O[C@H]1C[C@H](N)[C@H](O)[C@H](C)O1` [DOXORUBICIN], in series [3], the CC50 at 24 h was 4300 nM.
Regarding `c1ccc(-c2ccc(Cn3ccnc3)nn2)cc1`, the figures for the IC50 in series [1] and in series [2] were 1710 nM and 4540 nM, respectively. Further, in the series listed under Homo sapiens, the Ratio IC50 was 2.7.
For `c1ccc2c(-c3ccc(Cn4ccnc4)cn3)cccc2c1` the same measures were 68 nM, 656 nM and 9.7.
Turning to `Oc1cncc(Cc2ccc(-c3ccccc3)nc2)c1`, the IC50 in series [1] turned out to be 51 nM; in series [2], 836 nM. Besides, in the series filed under Homo sapiens, the Ratio IC50 came out at 16.4.
For `c1ccc(-c2cncc(Cc3ccc(-c4ccccc4)nc3)c2)cc1` the same measures were 1.3 nM, 0.5 nM and 0.4.
In the case of `CCC(c1ccc(-c2ccccc2)nc1)n1ccnc1` (configuration not stated), the IC50 was 28 nM in series [1] and 92 nM in series [2]. For the same molecule, in the series filed under Homo sapiens, the Ratio IC50 came out at 3.4.
For `c1ccc(-c2ccc(Nc3cccnc3)cn2)cc1`, the IC50 in series [1] and in series [2] was more than 5000 nM throughout.
In turn, `CC(C)C(c1ccc(-c2ccccc2)nc1)n1ccnc1` (configuration not stated) had an IC50 in series [2] of 28 nM. The Ratio IC50 in the series listed under Homo sapiens came out at 2.4.
As for `c1ccc2c(-c3ccc(C(C4CC4)n4ccnc4)cn3)cccc2c1` (configuration not stated), the IC50 in series [1] stood at 151 nM; in series [2], 220 nM. Further, the Ratio IC50 in the series filed under Homo sapiens was determined as 1.5.
Turning to `c1cn(C(c2ccc(-c3ccsc3)nc2)C2CC2)cn1` (configuration not stated), the IC50 turned out to be 11 nM in series [1] and 31 nM in series [2]. The Ratio IC50 in the series filed under Homo sapiens was determined as 2.8.
Turning to `c1ccc(-c2ccc(Cn3ccnc3)cn2)cc1`, the IC50 in series [1] came out at 107 nM; in series [2], 1420 nM. Also, the Ratio IC50 in the series listed under Homo sapiens stood at 13.3.
On to `Cc1ccncc1Cc1ccc(-c2ccccc2)nc1`, for which the IC50 came to 8 nM in series [1] and 19 nM in series [2]. The Ratio IC50 in the series filed under Homo sapiens stood at 2.4.
Consider `CC(c1ccc(-c2ccsc2)nc1)n1ccnc1` (configuration not stated), for which the IC50 in series [1] was 21 nM; in series [2], 151 nM. In the series listed under Homo sapiens, the Ratio IC50 came to 9.1.
In the case of `c1ccc(-c2ccc(C(c3ccccc3)n3ccnc3)cn2)cc1` (configuration not stated), the IC50 in series [1] is 124 nM; in series [2], 110 nM. For the same molecule, the Ratio IC50 in the series filed under Homo sapiens worked out at 0.9.
`CC(c1ccc(-c2ccccc2)nc1)n1ccnc1` (configuration not stated): the IC50 in series [1] was found to be 33 nM; in series [2], 200 nM. Further, the inhibition (commonly the drop in the measured response relative to a control, in per cent) at 2 µM against CYP17 was determined as 13%; on CYP19 (aromatase), 1%. The Ratio IC50 in the series listed under Homo sapiens was determined as 6.1.
As to `c1ccc(-c2ccc(Cc3cccnc3)cn2)cc1`, the IC50 amounted to 32 nM in series [1] and 322 nM in series [2]. Besides, the inhibition at 2 µM stood at 4% against CYP17 and 0% on CYP19 (aromatase). Also, the Ratio IC50 in the series filed under Homo sapiens amounted to 10.1.
On to `c1ccc(-c2ncc(Cn3ccnc3)c3ccccc23)cc1`, for which the values for the IC50 in series [1] and in series [2] were 87 nM and 302 nM, respectively. Besides, the Ratio IC50 in the series filed under Homo sapiens came to 3.5.
In the same order, the values of `c1ccc(-c2ncc(Cn3ccnc3)cn2)cc1` are 1120 nM, more than 5000 nM and more than 5.
In the same order, the values of `c1ccc(-c2ccc(Oc3cccnc3)cn2)cc1` are 1020 nM, 1880 nM and 1.9.
In the case of `c1cn(Cc2ccc(-c3ccsc3)nc2)cn1`, the IC50 was 181 nM in series [1] and 1020 nM in series [2]. Further, the Ratio IC50 in the series filed under Homo sapiens was 5.6.
Take `Fc1cncc(Cc2ccc(-c3ccccc3)nc2)c1`: the IC50 in series [1] came to 125 nM; in series [2] it was 419 nM. Moreover, in the series filed under Homo sapiens, the Ratio IC50 stood at 3.4.
Turning to `COc1cncc(Cc2ccc(-c3ccccc3)nc2)c1`, the IC50 in series [1] came to 5 nM; in series [2], 25 nM. Moreover, in the series filed under Homo sapiens, the Ratio IC50 came out at 5.1.
As to `NC(=O)c1cncc(Cc2ccc(-c3ccccc3)nc2)c1`, the IC50 in series [1] worked out at 427 nM; in series [2], 2920 nM. Moreover, the Ratio IC50 in the series listed under Homo sapiens was found to be 6.9.
Regarding `c1ccc(-c2ccc(Cc3cncc4ccccc34)cn2)cc1`, the IC50 in series [1] was found to be 6 nM; in series [2], 23 nM. Besides, the Ratio IC50 in the series listed under Homo sapiens amounted to 4.2.
In the case of `c1ccc(-c2cnc(Cn3ccnc3)cn2)cc1`, the results for the IC50 in series [1] and in series [2] were 610 nM and 1020 nM, respectively. Moreover, the Ratio IC50 in the series listed under Homo sapiens is 1.7.
On to `CO[C@H]1/C=C/O[C@@]2(C)Oc3c(C)c(O)c4c(O)c(c(/C=N/N5CCN(C)CC5)c(O)c4c3C2=O)NC(=O)/C(C)=C\C=C\[C@H](C)[C@H](O)[C@@H](C)[C@@H](O)[C@@H](C)[C@H](OC(C)=O)[C@@H]1C` [RIFAMPIN], for which the CC50 at 24 h in series [3] was more than 100000 nM.
Take `c1ccc(-c2ccc(C(c3ccco3)n3ccnc3)cn2)cc1` (configuration not stated): the IC50 in series [1] worked out at 69 nM; in series [2], 74 nM. Moreover, the Ratio IC50 in the series filed under Homo sapiens turned out to be 1.1.
The molecule `CC(C)(C(=O)c1cccnc1)c1cccnc1` [METYRAPONE] returned an inhibition at 2 µM against CYP17 of 3%.
On to `c1ccc(-c2ccc(C(C3CC3)n3ccnc3)cn2)cc1` (configuration not stated), for which the IC50 in series [1] was found to be 21 nM; in series [2], 25 nM. In addition, in the series filed under Homo sapiens, the Ratio IC50 was determined as 1.2.
For `CC(c1ccc(-c2cccc3ccccc23)nc1)n1ccnc1` (configuration not stated) the same measures were 60 nM, 273 nM and 4.6.
